Assay results: ChEMBL document CHEMBL4311975, “Exploration of the antibiotic potentiating activity of indolglyoxylpolyamines” (Eur J Med Chem, 2019)
Converted amounts (≈) assume the structure as drawn.

Experiments:
Acinetobacter baumannii [1] = assay: Antibacterial activity against Acinetobacter baumannii AYE assessed as growth inhibition; format: functional
Staphylococcus aureus = assay: Antibacterial activity against Staphylococcus aureus ATCC 25923 assessed as growth inhibition incubated for 18 hrs by broth dilution method; format: functional; conditions: ATCC 25923, 18 h
Method in brief: (§1)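 Broth microdilution following CA-SFM recommendations. Inoculum was 10^5 CFU in Mueller-Hinton broth with two-fold serial drug dilutions. Plates were incubated 18 h at 37 °C. MIC was the lowest concentration giving complete inhibition of visible growth. Values are means, n = 3.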

[2] = system: Staphylococcus intermedius; assay: Antibacterial activity against Staphylococcus intermedius 1051997 assessed as growth inhibition incubated for 18 hrs by broth dilution method; format: functional; conditions: Staphylococcus intermedius, 1051997, 18 h; method in brief: as §1
Pseudomonas aeruginosa [3] = assay: Antibacterial activity against Pseudomonas aeruginosa ATCC 27853 assessed as growth inhibition incubated for 18 hrs by broth dilution method; format: functional; conditions: ATCC 27853, 18 h; method in brief: as §1
Escherichia coli = assay: Antibacterial activity against Escherichia coli ATCC 25922 assessed as growth inhibition incubated for 18 hrs by broth dilution method; format: functional; conditions: ATCC 25922, 18 h; method in brief: as §1
Klebsiella pneumoniae [4] = assay: Antibacterial activity against Klebsiella pneumoniae ATCC 13443 assessed as growth inhibition; format: functional
Klebsiella pneumoniae [5] = assay: Antibacterial activity against Klebsiella pneumoniae ATCC 700603 assessed as growth inhibition incubated for 18 hrs by resazurin dye based assay; format: functional; conditions: Klebsiella pneumoniae, 700603, 18 h
Method in brief: (§2)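 Overnight cultures were diluted 40-fold in MHB and grown 1.5–2 h at 37 °C to mid-log phase. Cells were added at 5×10^5 CFU/mL final to two-fold compound dilutions (0.008–32 μg/mL final), in duplicate, for 18 h at 37 °C. Resazurin (0.001% final) was added for 2 h and MIC read by eye. Means, n = 2.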

Acinetobacter baumannii [6] = assay: Antibacterial activity against Acinetobacter baumannii ATCC 19606 assessed as growth inhibition incubated for 18 hrs by resazurin dye based assay; format: functional; conditions: ATCC 19606 = CIP 70.34 = JCM 6841, 18 h; method in brief: as §2
Candida albicans = assay: Antifungal activity against Candida albicans ATCC 90028 assessed as growth inhibition incubated for 36 hrs by resazurin dye based assay; format: functional; conditions: ATCC 90028, 36 h
Method in brief: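 Yeast was grown 3 days on YPD agar at 30 °C. Colonies were suspended and diluted in YNB broth to 2.5×10^3 CFU/mL, then added to two-fold compound dilutions (0.008–32 μg/mL final), in duplicate. Plates stood 36 h at 35 °C without shaking. Means, n = 2.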

Cryptococcus neoformans = assay: Antifungal activity against Cryptococcus neoformans ATCC 208821 assessed as growth inhibition incubated for 36 hrs by resazurin dye based assay; format: functional; conditions: ATCC 208821, 36 h
Method in brief: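 Cryptococcus was grown 3 days on YPD agar at 30 °C, suspended, and diluted in YNB broth to 2.5×10^3 CFU/mL. Cells were exposed to 0.008–32 μg/mL compound (final), in duplicate, for 36 h at 35 °C without shaking. Resazurin (0.006% final) was added for a further 3 h. MIC was read from absorbance at OD570–600. Means, n = 2.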

Pseudomonas aeruginosa [7] = assay: Potentiation of doxycycline-induced antibacterial activity against Pseudomonas aeruginosa ATCC 27853 assessed as concentration required to restore 2 ug/ml doxycycline activity measured after 18 hrs; format: functional
Method in brief: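 Inoculum was 5×10^5 CFU in MHB with two-fold serial dilutions of adjuvant plus fixed doxycycline at 2 μg/mL. […] Repeated independently in triplicate.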

L6 = assay: Cytotoxicity against rat L6 cells measured after 72 hrs by alamar blue assay; format: cell-based; conditions: L6, 72 h
Method in brief: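 Rat L6 myoblasts, 4×10^4/well in RPMI 1640 with L-glutamine and 10% FBS, received seven 3-fold dilutions (90 to 0.123 μg/mL) for 72 h. Alamar Blue was added for 2 h and fluorescence read at ex 536/em 588 nm. Podophyllotoxin served as reference. Means, n = 2.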

[8] = Cytotoxicity against human HEK293 cells measured after 20 hrs by resazurin dye based fluorescence assay; format: cell-based
Method in brief: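 HEK293 cells, 5,000/well in DMEM with 10% FBS, were exposed to compound for 20 h at 37 °C, 5% CO2. Resazurin (100 μM final) was added for 3 h, then fluorescence read at ex 560/em 590. Signal was normalised to tamoxifen (74 μg/mL, 0%) and untreated growth (100%), and CC50 came from dose-response fitting. Top dose 32 μg/mL. Means, n = 2.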

[9] = Hemolytic activity against Sprague-Dawley rat RBC assessed as release of hemoglobin at 50 uM incubated for 1 hr relative to control; format: ADME, cell-based, Erythrocyte; conditions: red blood cells (erythrocytes), read-out: Activity
Method in brief: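 Fresh Sprague-Dawley rat erythrocytes were washed in saline and resuspended at 2% v/v. Cells were incubated with compound in DMSO/PBS for 1 h at 37 °C, then centrifuged at 200 g, and supernatant absorbance read at 540 nm. Results were normalised to DMSO/PBS (0%) and 0.1% Triton X-100 (100%). Single-point testing used 50 μM; HC50 came from 10-point curves. Means of three experiments.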

| Structure (SMILES) | MIC (Acinetobacter baumannii [1]) [µM] | MIC (Staphylococcus aureus) [µM] | MIC [2] [µM] | MIC (Pseudomonas aeruginosa [3]) [µM] | MIC (Escherichia coli) [µM] | MIC (Klebsiella pneumoniae [4]) [µM] | MIC (Klebsiella pneumoniae [5]) [µM] | MIC (Acinetobacter baumannii [6]) [µM] | MIC (Candida albicans) [µM] | MIC (Cryptococcus neoformans) [µM] | Activity (Pseudomonas aeruginosa [7]) [µM] | IC50 (L6) [µM] | CC50 at 20 h [8] [µM] | hemolysis at 1 h, 50 µM [9] [%] |
| --- | --- | --- | --- | --- | --- | --- | --- | --- | --- | --- | --- | --- | --- | --- |
| O=C(N[C@H](CO)[C@H](O)c1ccc([N+](=O)[O-])cc1)C(Cl)Cl [CHLORAMPHENICOL] | > 200 | 1.5 to 3 (≈ 0.485 to 0.969 µg/mL) | 3 to 6 (≈ 0.969 to 1.94 µg/mL) | > 200 | > 200 | 50 (≈ 16.2 µg/mL) | – | – | – | – | – | – | – | – |
| Cc1cccc2c(C(=O)C(=O)NCCCNCCCCNCCCNC(=O)C(=O)c3c[nH]c4c(C)cccc34)c[nH]c12.O=C(O)C(F)(F)F.O=C(O)C(F)(F)F | – | 25 | 12.5 | > 200 | > 200 | – | > 40 | > 40 | > 40 | 10 | 6.25 | 59.6 | > 40 | 0.1 |
| COc1ccc2[nH]cc(C(=O)C(=O)NCCCNCCCCNCCCNC(=O)C(=O)c3c[nH]c4ccc(OC)cc34)c2c1 | – | 100 (≈ 60.5 µg/mL) | 50 (≈ 30.2 µg/mL) | > 200 | > 200 | – | > 38.4 | > 38.4 | > 38.4 | 19.2 (≈ 11.6 µg/mL) | 12.5 | 56 | > 38.4 | 0 |
| CCn1cc(C(=O)O)c(=O)c2ccc(C)nc21 [NALIDIXIC ACID] | > 200 | – | – | > 200 | > 200 | 100 (≈ 23.2 µg/mL) | – | – | – | – | – | – | – | – |
| CC[C@H]1OC(=O)[C@H](C)[C@@H](O[C@H]2C[C@@](C)(OC)[C@@H](O)[C@H](C)O2)[C@H](C)[C@@H](O[C@@H]2O[C@H](C)C[C@H](N(C)C)[C@H]2O)[C@](C)(O)C[C@@H](C)C(=O)[C@H](C)[C@@H](O)[C@]1(C)O [ERYTHROMYCIN] | 200 (≈ 147 µg/mL) | – | – | > 200 | > 200 | > 200 | – | – | – | – | – | – | – | – |
| COC(=O)c1ccc2c(C(=O)C(=O)NCCCNCCCCNCCCNC(=O)C(=O)c3c[nH]c4cc(C(=O)OC)ccc34)c[nH]c2c1.O=C(O)C(F)(F)F.O=C(O)C(F)(F)F | – | > 200 | 12.5 | > 200 | > 200 | – | > 36 | > 36 | > 36 | 9 | 25 | 63.6 | > 36 | 0.6 |

Further lines, with some results ahead:

| MIC (Acinetobacter baumannii [1]) [µM] | MIC (Staphylococcus aureus) [µM] | MIC [2] [µM] | MIC (Pseudomonas aeruginosa [3]) [µM] | MIC (Escherichia coli) [µM] | MIC (Klebsiella pneumoniae [4]) [µM] | MIC (Klebsiella pneumoniae [5]) [µM] | MIC (Acinetobacter baumannii [6]) [µM] | MIC (Candida albicans) [µM] | MIC (Cryptococcus neoformans) [µM] | Structure (SMILES) | Activity (Pseudomonas aeruginosa [7]) [µM] | IC50 (L6) [µM] | CC50 at 20 h [8] [µM] | hemolysis at 1 h, 50 µM [9] [%] |
| --- | --- | --- | --- | --- | --- | --- | --- | --- | --- | --- | --- | --- | --- | --- |
| – | 25 | > 200 | 200 | 200 | – | > 36 | > 36 | > 36 | 9 | COC(=O)c1cccc2c(C(=O)C(=O)NCCCNCCCCNCCCNC(=O)C(=O)c3c[nH]c4c(C(=O)OC)cccc34)c[nH]c12.O=C(O)C(F)(F)F.O=C(O)C(F)(F)F | 6.25 | 34.4 | 3.78 | 15 |
| – | > 100 | > 100 | > 100 | > 100 | – | > 41.4 | > 41.4 | > 41.4 | 10.3 (≈ 5.61 µg/mL) | O=C(NCCCNCCCCNCCCNC(=O)C(=O)c1c[nH]c2ccccc12)C(=O)c1c[nH]c2ccccc12 | >50 | 60 | > 41.5 | 0 |
| – | 100 | 6.25 | 200 | 200 | – | > 36 | > 36 | > 36 | > 36 | COC(=O)c1ccc2[nH]cc(C(=O)C(=O)NCCCNCCCCNCCCNC(=O)C(=O)c3c[nH]c4ccc(C(=O)OC)cc34)c2c1.O=C(O)C(F)(F)F.O=C(O)C(F)(F)F | 25 | 41.8 | > 36 | 0 |
| 12.5 (≈ 5.56 µg/mL) | – | – | 90 (≈ 40 µg/mL) | 25 (≈ 11.1 µg/mL) | 25 (≈ 11.1 µg/mL) | – | – | – | – | C[C@H]1c2cccc(O)c2C(=O)C2=C(O)[C@]3(O)C(=O)C(C(N)=O)=C(O)[C@@H](N(C)C)[C@@H]3[C@@H](O)[C@@H]21 [DOXYCYCLINE] | – | – | – | – |
| – | 50 | 50 | 200 | 100 | – | 35.2 | > 35.2 | 35.2 | 4.4 | O=C(NCCCNCCCCNCCCNC(=O)C(=O)c1c[nH]c2cc(C(F)(F)F)ccc12)C(=O)c1c[nH]c2cc(C(F)(F)F)ccc12.O=C(O)C(F)(F)F.O=C(O)C(F)(F)F | 100 | 31.4 | 3.36 | 3.2 |
